Measured values from ChEMBL document CHEMBL4024771, “Optimization of Orally Bioavailable Enhancer of Zeste Homolog 2 (EZH2) Inhibitors Using Ligand and Property-Based Design Strategies: Identification of Development Candidate …” (J Med Chem, 2018).
≈ marks a conversion by molar mass, not a printed value.

Key:
[1] = Intrinsic clearance in human liver microsomes assessed per mg protein at 1 uM preincubated for 10 mins followed by NADPH addition measured after 45 mins by LC-MS/MS analysis; type: ADME, microsome; settings: liver microsomes, read-out: CLH
Method in brief: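 Test compound (1 μM) with pooled liver microsomes (0.8 mg/mL protein) in 100 mM potassium phosphate pH 7.4, 10 min preincubation, started with 2 mM NADPH, 45 min at 37 °C, in triplicate. Samples quenched with cold methanol containing buspirone internal standard, analysed by LC−MS/MS. CLint derived from t1/2 of parent loss (log-linear slope).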

[2] = Passive permeability in MDCK cells at 2 uM after 90 mins by LC-MS/MS analysis; type: ADME, cell-based, Canis lupus familiaris; settings: dog; for permeability: mdck, 2 µM; for Papp at […], 2 µM: MDCK, read-out: permeability
Method in brief: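 Low-efflux MDCK cells (MDCK-LE) on 96-well inserts, used on day 4. Monodirectional transport of 2 μM drug in transport buffer with 0.1% DMSO at 37 °C. Donor and receiver sampled at 0 and 90 min for LC−MS/MS. Donor pH 6.5 and 7.4, receiver pH 7.4.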

[3] = Kinetic solubility of the compound; type: physicochemical; settings: for solubility kinetic: read-out: Kinetic_solubility
[4] = target: Histone-lysine N-methyltransferase EZH2 (Homo sapiens, UniProt Q15910); assay: Inhibition of EZH2 in human KARPAS422 cells assessed as reduction in H3K27me3 level after 72 hrs by ELISA
Histone-lysine N-methyltransferase EZH2 (Homo sapiens, UniProt Q15910), sequence (Q15910 whole entry): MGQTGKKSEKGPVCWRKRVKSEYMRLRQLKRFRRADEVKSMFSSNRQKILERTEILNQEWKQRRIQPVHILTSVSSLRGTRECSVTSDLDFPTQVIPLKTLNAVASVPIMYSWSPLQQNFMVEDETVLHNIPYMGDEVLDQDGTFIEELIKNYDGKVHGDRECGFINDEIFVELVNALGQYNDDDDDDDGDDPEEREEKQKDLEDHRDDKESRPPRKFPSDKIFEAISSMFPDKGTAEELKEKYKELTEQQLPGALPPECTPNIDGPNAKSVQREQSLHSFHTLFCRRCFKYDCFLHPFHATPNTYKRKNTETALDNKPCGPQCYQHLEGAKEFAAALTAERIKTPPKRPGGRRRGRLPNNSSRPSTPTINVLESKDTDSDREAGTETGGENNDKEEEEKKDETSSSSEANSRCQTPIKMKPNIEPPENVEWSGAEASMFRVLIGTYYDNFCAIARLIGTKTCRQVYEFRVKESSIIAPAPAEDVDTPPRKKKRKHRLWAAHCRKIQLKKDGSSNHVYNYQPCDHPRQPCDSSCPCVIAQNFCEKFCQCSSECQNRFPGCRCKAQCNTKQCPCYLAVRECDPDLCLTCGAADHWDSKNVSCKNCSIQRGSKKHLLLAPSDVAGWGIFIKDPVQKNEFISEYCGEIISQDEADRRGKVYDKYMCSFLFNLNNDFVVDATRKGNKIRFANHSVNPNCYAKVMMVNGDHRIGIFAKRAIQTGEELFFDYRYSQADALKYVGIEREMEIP

KARPAS-422 = assay: Antiproliferative activity against human KARPAS422 cells after 72 hrs by resazurin assay; type: functional, cell-based
[5] = target: Histone-lysine N-methyltransferase EZH2 (Homo sapiens, UniProt Q15910, Y641N); assay: Inhibition of EZH2 Y641N mutant (unknown origin) using oligonucleosomes as substrate after 60 mins in presence of [3H]SAM by scintillation counting analysis
Histone-lysine N-methyltransferase EZH2 (Homo sapiens, UniProt Q15910, Y641N), sequence (Q15910 whole entry Y641N): as the sequence (Q15910 whole entry) above, with Y641N counted along it

[6] = Lipophilicity, log D of the compound at pH 7.4; settings: buffer

Row | SMILES | microsomal CLint at 1 µM [1] | permeability [2] | solubility kinetic [3] | IC50 [4] | IC50 (KARPAS-422; karpas-422) | Ki [5] | Kinetic_solubility [3] | logD ([6]; pH 7.4) | Papp at […], 2 µM [2] | logD ([6]; pH 7.4, logD) | IC50 (KARPAS-422; Homo sapiens, KARPAS-422, 72 h)
1 | COc1cc(C)[nH]c(=O)c1CN1CCc2c(Cl)cc([C@H](O)C3COC3)c(Cl)c2C1=O | < 8 µL/min/mg | – | 234 µM (≈ 106 µg/mL) | 99 nM | – | 1.5 nM | – | – | 0.7 ×10⁻⁶ cm/s | 1.4 | 108 nM
2 | Cc1cc(C)c(CN2CCc3c(Cl)cc([C@H](CO)[C@@H]4CCCO4)c(Cl)c3C2=O)c(=O)[nH]1 | 37.6 µL/min/mg | – | 400 µM (≈ 186 µg/mL) | 41 nM | – | 10 nM | – | – | 14.6 ×10⁻⁶ cm/s | 2.4 | 57 nM
3 | COc1cc(C)[nH]c(=O)c1CN1CCc2c(Cl)cc(-c3c(C)noc3C)c(Cl)c2C1=O | 70 µL/min/mg | – | 384 µM (≈ 178 µg/mL) | 8 nM | – | 0.15 nM | – | – | 11 ×10⁻⁶ cm/s | 2.7 | 27 nM
4 | COc1cc(C)[nH]c(=O)c1CN1CCc2c(Cl)cc(C(OC)C3(C)COC3)c(Cl)c2C1=O (stereo in doubt; (-)-24b) | 168 µL/min/mg | 4.8 ×10⁻⁶ cm/s | – | 253 nM | 559 nM | 350 nM | 512 µM | 2.2 | – | – | –
5 | CCC(CO)c1cc(Cl)c2c(c1Cl)C(=O)N(Cc1c(C)cc(C)[nH]c1=O)CC2 (stereo in doubt; (-)-5b) | 67.6 µL/min/mg | 10.9 ×10⁻⁶ cm/s | 443 µM (≈ 188 µg/mL) | 682 nM | 502 nM | 14 nM | – | 2.9 | – | – | –
6 | COc1cc(C)[nH]c(=O)c1CN1CCc2c(Cl)cc([C@@H](O)C3COC3)c(Cl)c2C1=O | < 7 µL/min/mg | – | 582 µM (≈ 264 µg/mL) | > 32000 nM | – | 1500 nM | – | – | 1.2 ×10⁻⁶ cm/s | 1.3 | 10600 nM
7 | Cc1cc(C)c(CN2CCc3c(Cl)cc(C(CO)c4ccon4)c(Cl)c3C2=O)c(=O)[nH]1 (stereo in doubt; (-)-21b) | 22.7 µL/min/mg | 8.6 ×10⁻⁶ cm/s | – | – | 2490 nM | – | 481 µM | – | – | – | –
8 | Cc1cc(C)c(CN2CCc3c(Cl)cc([C@H](CO)[C@H]4CCCO4)c(Cl)c3C2=O)c(=O)[nH]1 | 51.6 µL/min/mg | – | 430 µM (≈ 200 µg/mL) | 40 nM | – | 8 nM | – | – | 4.1 ×10⁻⁶ cm/s | 2.1 | 63 nM
9 | CCC(OC)c1cc(Cl)c2c(c1Cl)C(=O)N(Cc1c(C)cc(C)[nH]c1=O)CC2 (single isomer, unassigned; (-)) | 119 µL/min/mg | 13.5 ×10⁻⁶ cm/s | 44 µM (≈ 18.6 µg/mL) | 65 nM | – | 8 nM | – | – | – | – | 270 nM
10 | COC(c1cc(Cl)c2c(c1Cl)C(=O)N(Cc1c(C)cc(C)[nH]c1=O)CC2)C1CCN(C(=O)CO)CC1 (single isomer, unassigned; (-)) | 23 µL/min/mg | 7.1 ×10⁻⁶ cm/s | – | 749 nM | 3140 nM | 70 nM | 513 µM | 2.3 | – | – | –
11 | COC(C)c1cc(Cl)c2c(c1Cl)C(=O)N(Cc1c(C)cc(C)[nH]c1=O)CC2 (single isomer, unassigned; (+)) | 190 µL/min/mg | 37.6 ×10⁻⁶ cm/s | 49 µM (≈ 20.1 µg/mL) | – | 696 nM | – | – | 3.4 | – | – | –
12 | Cc1cc(C)c(CN2CCc3c(Cl)cc([C@@H](CO)[C@@H]4CCCO4)c(Cl)c3C2=O)c(=O)[nH]1 | 70.3 µL/min/mg | – | 550 µM (≈ 256 µg/mL) | 1570 nM | – | 135 nM | – | – | 4.3 ×10⁻⁶ cm/s | 2.1 | 1220 nM
13 | Cc1cc(C)c(CN2CCc3c(Cl)cc([C@@H](C)CO)c(Cl)c3C2=O)c(=O)[nH]1 | 12.4 µL/min/mg | – | 143 µM (≈ 58.5 µg/mL) | 1040 nM | – | 260 nM | – | – | 15 ×10⁻⁶ cm/s | 2.5 | 1500 nM

The next lines start with the values.

Row | microsomal CLint at 1 µM [1] | permeability [2] | solubility kinetic [3] | IC50 [4] | IC50 (KARPAS-422; karpas-422) | Ki [5] | Kinetic_solubility [3] | logD ([6]; pH 7.4) | Papp at […], 2 µM [2] | logD ([6]; pH 7.4, logD) | IC50 (KARPAS-422; Homo sapiens, KARPAS-422, 72 h) | SMILES
14 | 136 µL/min/mg | 18.4 ×10⁻⁶ cm/s | 415 µM (≈ 193 µg/mL) | 1100 nM | 175 nM | 130 nM | – | – | – | – | – | COC(c1cc(Cl)c2c(c1Cl)C(=O)N(Cc1c(C)cc(C)[nH]c1=O)CC2)C1CCOC1 (single isomer, unassigned; (-))
15 | < 13.4 µL/min/mg | 2.3 ×10⁻⁶ cm/s | – | 1130 nM | 2320 nM | 260 nM | 499 µM | 1.5 | – | – | – | COC(c1cc(Cl)c2c(c1Cl)C(=O)N(Cc1c(C)cc(C)[nH]c1=O)CC2)C1CCN(C)CC1 (single isomer, unassigned; (-))
16 | 21.3 µL/min/mg | – | 570 µM (≈ 265 µg/mL) | 10 nM | – | 0.24 nM | – | – | 2.9 ×10⁻⁶ cm/s | 2 | 15 nM | Cc1cc(C)c(CN2CCc3c(Cl)cc([C@H](CO)[C@H]4CCOC4)c(Cl)c3C2=O)c(=O)[nH]1
17 | 34.7 µL/min/mg | 2.9 ×10⁻⁶ cm/s | 496 µM (≈ 238 µg/mL) | 14800 nM | 4400 nM | 3270 nM | – | – | – | – | – | Cc1cc(C)c(CN2CCc3c(Cl)cc(C(CO)C4CCOCC4)c(Cl)c3C2=O)c(=O)[nH]1 (stereo in doubt; (+)-8b)
18 | 75 µL/min/mg | 8.2 ×10⁻⁶ cm/s | – | 391 nM | 269 nM | 92 nM | 505 µM | 2.4 | – | – | – | COc1cc(C)[nH]c(=O)c1CN1CCc2c(Cl)cc(C(OC)C3CCOC3)c(Cl)c2C1=O (single isomer, unassigned; form 2)
19 | 130 µL/min/mg | 16.5 ×10⁻⁶ cm/s | – | 1460 nM | 1150 nM | 310 nM | 57.2 µM | 3.5 | – | – | – | COC(c1cc(Cl)c2c(c1Cl)C(=O)N(Cc1c(C)cc(C)[nH]c1=O)CC2)C1CCOCC1 (single isomer, unassigned; (-))
20 | 25.3 µL/min/mg | – | 537 µM (≈ 250 µg/mL) | 2910 nM | – | 1260 nM | – | – | 3 ×10⁻⁶ cm/s | 2 | 3950 nM | Cc1cc(C)c(CN2CCc3c(Cl)cc([C@@H](CO)[C@@H]4CCOC4)c(Cl)c3C2=O)c(=O)[nH]1
21 | 50.3 µL/min/mg | 8.1 ×10⁻⁶ cm/s | – | – | 1620 nM | – | 498 µM | – | – | – | – | COC(c1cc(Cl)c2c(c1Cl)C(=O)N(Cc1c(C)cc(C)[nH]c1=O)CC2)C1CCN(C(C)=O)CC1 (single isomer, unassigned; (-))
22 | 17 µL/min/mg | – | 543 µM (≈ 254 µg/mL) | 75 nM | – | 16 nM | – | – | 6.8 ×10⁻⁶ cm/s | 1.6 | 467 nM | COc1cc(C)[nH]c(=O)c1CN1CCc2c(Cl)cc([C@@H](OC)C3COC3)c(Cl)c2C1=O
23 | 20 µL/min/mg | 2.7 ×10⁻⁶ cm/s | 522 µM (≈ 243 µg/mL) | 1010 nM | 1040 nM | 150 nM | – | – | – | – | – | Cc1cc(C)c(CN2CCc3c(Cl)cc(C(CO)C4CCOC4)c(Cl)c3C2=O)c(=O)[nH]1 (stereo in doubt)
